Laboratory results reported in ChEMBL document CHEMBL3865841, “Photosensitizer (PS)-cyanine dye (CD) conjugates: Impact of the linkers joining the PS and CD moieties and their orientation in tumor-uptake and photodynamic therapy (PDT)” (Eur J Med Chem, 2016).
Activity calls are given as the source filed them. No cut-off for these calls is given here.

What was measured:
[1] = Phototoxicity against mouse Colon 26 cells implanted in Balb/c mouse assessed as tumor cure incidents at 1.5 umol/kg, iv preincubated for 24 hrs with subsequent irradiation at 128 J/cm2 measured after 60 days; assay type: functional
Summary of the method: (§1)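 BALB/c mice bore s.c. Colon-26 tumors (1 × 10⁶ cells, shoulder) of 4–5 mm. Conjugate given i.v. via tail vein at 0.4, 0.75, 1.5, 2.5 or 3.5 µmol/kg. At 24 h unanesthetized mice got 665 nm laser, 128 J/cm², 14 mW/cm², 1.1 cm spot. Regrowth checked daily, volume L*W²/2. Cure = no palpable tumor by day 60; euthanasia at 400 mm³.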

[2] = Phototoxicity against mouse Colon 26 cells assessed as reduction in cell viability preincubated for 24 hrs with subsequent 4 J/cm2 irradiation measured after 48 hrs incubation in dark by MTT assay; assay type: functional, cell-based; conditions: Colon 26, light or radiation study
Summary of the method: (§2)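 Colon-26 (RPMI-1640, 10% FCS) or U87 (MEM, 10% FCS) cells at 5000/well were given conjugate at 0–4 µM for 24 h. Compounds were formulated in 1% Tween-80/D5W and diluted in medium. Cells were washed and refed, then irradiated at 4 J/cm², 3.2 mW/cm². Then 44 h at 37°C in the dark, MTT 4 h, DMSO, A560. EC50 at 4 J/cm². Colon-26: two independent experiments, triplicates.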

[3] = Ratio of drug uptake in tumor to skin in Balb/c mouse implanted with mouse Colon 26 cells at 0.3 umol/kg, iv after 24 hrs by reflectance spectroscopic analysis; assay type: ADME, organism-based; conditions: in vivo
[4] = Drug uptake in Balb/c mouse liver implanted with mouse Colon 26 cells at 0.3 umol/kg, iv after 24 hrs by reflectance spectroscopic analysis; assay type: ADME, organism-based; conditions: in vivo
[5] = Drug uptake in human U87 cell lysosomes assessed as color overlay at 0.25 to 2 uM after 4 to 24 hrs in dark by FluoSpheres yellow green dye-based confocal microscopic analysis; assay type: ADME, Lysosome; conditions: u-87mg atcc
Summary of the method: (§3)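 U87 glioblastoma cells seeded at 1.25 × 10⁵ in glass-bottom dishes, cultured 24–48 h, then given conjugate at 0.25, 0.5, 1.0 or 2.0 µM in the dark at 37°C for 4 h and 24 h. Co-stained with MitoTracker Red 2.5 nM for 10 min and FluoSpheres yellow/green 1/10,000 of a 1/10 stock for 24 h. Confocal imaging with excitation 488, 543 and 633 nm.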

Mus musculus [6] = assay: Toxicity in Balb/c mouse implanted with mouse Colon 26 cells assessed as mortality at 2.5 to 3.5 umol/kg, iv preincubated for 24 hrs subsequent irradiation at 128 J/cm2 measured up to 60 days; assay type: organism-based; conditions: in vivo, 1440 h
Summary of the method: (§4)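 BALB/c mice carried s.c. Colon-26 tumours (1 × 10⁶ cells, right posterior shoulder) grown to 4–5 mm. Conjugates were given i.v. via the tail vein at 0.4–3.5 µmol/kg. At 24 h, unanaesthetised restrained mice received 665 nm laser light on a 1.1 cm spot (128 J/cm², 14 mW/cm²). Mice were observed daily for up to 60 days for death or morbidity, which led to euthanasia.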

[7] = Drug uptake in human U87 cell mitochondria assessed as color overlay at 0.25 to 2 uM after 4 to 24 hrs in dark by mitotracker red dye-based confocal microscopic analysis; assay type: ADME; conditions: u-87mg atcc; summary of the method: as §3
[8] = Phototoxicity against human U87 cells assessed as reduction in cell viability preincubated for 24 hrs with subsequent irradiation 4 J/cm2 followed by 48 hrs incubation in dark by MTT assay; assay type: functional, cell-based, U-87MG ATCC; conditions: U-87 MG, light or radiation study; summary of the method: as §2
[9] = Drug uptake in mouse colon 26 cell lysosomes assessed as color overlay at 0.25 to 2 uM after 4 to 24 hrs in dark by FluoSpheres yellow green dye-based confocal microscopic analysis; assay type: ADME, Lysosome; conditions: colon 26, 2 µM
Summary of the method: (§5)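 Colon-26 cells seeded at 1.25 × 10⁵ in glass-bottom dishes, cultured 24–48 h, then given conjugate at 0.25, 0.5, 1.0 or 2.0 µM in the dark at 37°C for 4 h and 24 h. Co-stained with MitoTracker Red 2.5 nM for 10 min and FluoSpheres yellow/green 1/10,000 of a 1/10 stock for 24 h. Media replaced before Leica TCS SP2 confocal imaging; excitation 488 (lysosome), 543 (mitochondria), 633 nm (HPPH).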

[10] = Drug uptake in mouse colon 26 cell mitochondria assessed as color overlay at 0.25 to 2 uM after 4 to 24 hrs in dark by mitotracker red dye-based confocal microscopic analysis; assay type: ADME; conditions: colon 26, 2 µM; summary of the method: as §5
Mus musculus [11] = assay: Toxicity in Balb/c mouse implanted with mouse Colon 26 cells assessed as morbidity at 2.5 to 3.5 umol/kg, iv preincubated for 24 hrs subsequent irradiation at 128 J/cm2 measured up to 60 days; assay type: organism-based; conditions: in vivo, 1440 h; summary of the method: as §4
Colon 26 = assay: Phototoxicity against mouse Colon 26 cells implanted in Balb/c mouse assessed as increase in tumor cure incidents at 0.75 to 1.5 umol/kg, iv preincubated for 24 hrs with subsequent irradiation at 128 J/cm2 measured up to 60 days; assay type: functional, organism-based; summary of the method: as §1
[12] = Phototoxicity against mouse Colon 26 cells implanted in Balb/c mouse assessed as tumor cure incidents at 3.5 umol/kg, iv pretreated for 24 hrs subsequent irradiation at 128 J/cm2 measured after 60 days relative to control; assay type: functional; summary of the method: as §1
U-87MG ATCC = assay: Phototoxicity against human U87 cells xenografted in immunocompromized nude mouse assessed as increase in tumor cure incidents at 1.5 umol/kg, iv preincubated for 24 hrs subsequent irradiation at 128 J/cm2 measured after 60 days; assay type: functional, organism-based
Summary of the method: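 Athymic nude mice bore s.c. U87 tumors (2 × 10⁶ cells) of 4–5 mm. Conjugate given i.v. at 1.5 µmol/kg. At 24 h post-injection tumors got 665 nm laser light, 128 J/cm², 14 mW/cm². Mice followed daily for regrowth; cure = no palpable tumor by day 60.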

[13] = Drug uptake in human U87 cells at 1 uM after 24 hrs in dark by flow cytometry; assay type: ADME, cell-based; conditions: u-87mg atcc
Summary of the method: (§6)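 Colon-26 or U87 cells seeded at 5.0 × 10⁵ per well, 24 h, then exposed to conjugate at 1 µM in the dark at 37°C for 24 h. Cells harvested, spun cold at 10°C, resuspended in cold 2% FCS in PBS, run on a BD LSR II. Analysis used the 405 nm violet laser with 780/60, 710/50 and 660/20 nm filters.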

[14] = Drug uptake in mouse Colon 26 cells at 1 uM after 24 hrs in dark by flow cytometry; assay type: ADME, cell-based; conditions: colon 26, 24 h; summary of the method: as §6
[15] = Drug uptake in mouse colon 26 cell mitochondria assessed as color overlay at 1 uM after 24 hrs in dark by mitotracker red dye-based confocal microscopic analysis; assay type: ADME; conditions: colon 26, 24 h
Summary of the method: (§7)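 Colon-26 cells held with conjugate at 1 µM, imaged 24 h later by confocal microscopy. Lysosomal dye FluoSpheres yellow green at 1/100,000 dilution of commercial stock; mitochondrial MitoTracker Red at 2.5 nM for 10 min. Overlays of the conjugate signal with each organelle dye.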

[16] = Drug uptake in mouse colon 26 cell lysosomes assessed as color overlay at 1 uM after 24 hrs in dark by FluoSpheres yellow green dye-based confocal microscopic analysis; assay type: ADME, Lysosome; conditions: colon 26, 24 h; summary of the method: as §7
[17] = Drug uptake in immunocompromized nude mouse tumor xenografted with human U87 cells at 0.03 umol/kg, iv after 24 to 72 hrs by reflectance spectroscopic analysis; assay type: ADME, organism-based, Neoplasm, U-87MG ATCC; conditions: in vivo
[18] = Drug uptake in human U87 cell mitochondria assessed as color overlay at 1 uM after 24 hrs in dark by mitotracker red dye-based confocal microscopic analysis; assay type: ADME; conditions: u-87mg atcc
Summary of the method: (§8)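 U87 cells held with conjugate at 1 µM, imaged 24 h later by confocal microscopy. Lysosomal FluoSpheres yellow green at 1/100,000 dilution of commercial stock; MitoTracker Red 2.5 nM for 10 min. Overlays of the conjugate signal with each organelle dye.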

[19] = Drug uptake in human U87 cell lysosomes assessed as color overlay at 1 uM after 24 hrs in dark by FluoSpheres yellow green dye-based confocal microscopic analysis; assay type: ADME, Lysosome; conditions: u-87mg atcc; summary of the method: as §8

| Ratio [3] | Drug uptake [4] | Drug uptake [5] | Drug uptake [7] | Drug uptake [9] | Drug uptake [10] | Drug uptake [13] | Drug uptake [14] | Compound | Activity [1] [%] | EC50 [2] [nM] | Activity (Mus musculus [6]) | EC50 [8] [nM] | Activity (Mus musculus [11]) | Activity (Colon 26) | Activity [12] [%] | Activity (U-87MG ATCC) | also measured |
| --- | --- | --- | --- | --- | --- | --- | --- | --- | --- | --- | --- | --- | --- | --- | --- | --- | --- |
| 2.5 | Active | Active | Active | Active | Active |  |  | CCCCCCOC(C)c1c(C)c2cc3nc(c4c5[nH]c(cc6nc(cc1[nH]2)C(C)=C6CC)c(C)c5C(=O)C4)[C@@H](CCC(=O)NCCCCCCNC(=O)c1cccc(SC2=C(/C=C/C4=[N+](CCCCS(=O)(=O)[O-])c5ccc6ccccc6c5C4(C)C)CCC/C2=C\C=C2\N(CCCCS(=O)(=O)O)c4ccc5ccccc5c4C2(C)C)c1)[C@@H]3C (stereo partly specified) |  | 200 |  | 380 |  | Active | 90 |  |  |
| 2.3 | Active | Active | Active | Active | Active |  |  | CCCCCCOC(C)c1c(C)c2cc3nc(c4c5[nH]c(cc6nc(cc1[nH]2)C(C)=C6CC)c(C)c5C(=O)C4)[C@@H](CCC(=O)NCCCCCCNC(=O)c1ccc(SC2=C(/C=C/C4=[N+](CCCCS(=O)(=O)[O-])c5ccc6ccccc6c5C4(C)C)CCC/C2=C\C=C2\N(CCCCS(=O)(=O)O)c4ccc5ccccc5c4C2(C)C)cc1)[C@@H]3C (stereo partly specified) |  | 720 |  | 590 |  | Active | 70 | Active |  |
| 10 | Active | Active | Active | Active | Active | Active | Active | CCCCCCOC(C)c1c(C)c2cc3nc(c4c5[nH]c(cc6nc(cc1[nH]2)C(C)=C6CC)c(C)c5C(=O)C4)[C@@H](CCC(=O)NCCCCNC(=O)c1ccc(SC2=C(/C=C/C4=[N+](CCCCS(=O)(=O)[O-])c5ccc6ccccc6c5C4(C)C)CCC/C2=C\C=C2\N(CCCCS(=O)(=O)O)c4ccc5ccccc5c4C2(C)C)cc1)[C@@H]3C (stereo partly specified) | 20 | 130 |  | 290 |  |  |  |  |  |
| 6.5 | Active |  |  |  |  | Active | Active | CCCCCCOC(C)c1c(C)c2cc3nc(c4c5[nH]c(cc6nc(cc1[nH]2)C(C)=C6CC)c(C)c5C(=O)C4)[C@@H](CCC(=O)NCCCCNC(=O)c1cccc(SC2=C(/C=C/C4=[N+](CCCCS(=O)(=O)[O-])c5ccc6ccccc6c5C4(C)C)CCC/C2=C\C=C2\N(CCCCS(=O)(=O)O)c4ccc5ccccc5c4C2(C)C)c1)[C@@H]3C (stereo partly specified) | 80 | 180 |  | 150 |  |  |  | Active | Drug uptake [15]: Active; Drug uptake [16]: Active; Drug uptake [17]: Active; Drug uptake [18]: Active; Drug uptake [19]: Active |

| Compound | Ratio [3] | Drug uptake [4] | Drug uptake [5] | Drug uptake [7] | Drug uptake [9] | Drug uptake [10] | Drug uptake [13] | Drug uptake [14] | Activity [1] [%] | EC50 [2] [nM] | Activity (Mus musculus [6]) | EC50 [8] [nM] | Activity (Mus musculus [11]) | Activity (Colon 26) | Activity [12] [%] | Activity (U-87MG ATCC) | also measured |
| --- | --- | --- | --- | --- | --- | --- | --- | --- | --- | --- | --- | --- | --- | --- | --- | --- | --- |
| CCCCCCOC(C)c1c(C)c2cc3nc(c4c5[nH]c(cc6nc(cc1[nH]2)C(C)=C6CC)c(C)c5C(=O)C4)[C@@H](CCC(=O)NCCNC(=O)c1cccc(SC2=C(/C=C/C4=[N+](CCCCS(=O)(=O)[O-])c5ccc6ccccc6c5C4(C)C)CCC/C2=C\C=C2\N(CCCCS(=O)(=O)O)c4ccc5ccccc5c4C2(C)C)c1)[C@@H]3C (stereo partly specified) | 2.5 | Active | Active | Active | Active | Active |  |  | 80 | 1580 | Toxic | 570 | Toxic |  |  |  |  |
| CCCCCCOC(C)c1c(C)c2cc3nc(c4c5[nH]c(cc6nc(cc1[nH]2)C(C)=C6CC)c(C)c5C(=O)C4)[C@@H](CCC(=O)NCCNC(=O)c1ccc(SC2=C(/C=C/C4=[N+](CCCCS(=O)(=O)[O-])c5ccc6ccccc6c5C4(C)C)CCC/C2=C\C=C2\N(CCCCS(=O)(=O)O)c4ccc5ccccc5c4C2(C)C)cc1)[C@@H]3C (stereo partly specified) | 2 | Active | Active | Active | Active | Active |  |  |  | 2510 | Toxic | 790 | Toxic |  |  |  |  |
